For the experiment, the species on record is Homo sapiens. In words: In vitro inhibition of histamine release from human basophils. Type of experiment: functional, organism-based. Put shortly:
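Human basophils separated from leukocytes were incubated with test compound, then challenged with anti-IgE or antigen (Lichtenstein method). Histamine release was measured against controls and blanks. IC50 is the concentration lowering histamine release by 50%.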

SMILES strings stand for the structures.

For the molecule `Nc1cccc(Nc2nccc(-c3ccncc3)n2)c1`, half-maximal inhibition (Homo sapiens) (IC50) required 1000 nM.
With `c1cc(Nc2nccc(-c3ccncc3)n2)cc(-n2ccnc2)c1` [listing 1 of 2 here], the IC50 was 3900 nM.
Turning to `CC(=O)N(C)c1ccc(Nc2nccc(-c3ccncc3)n2)cc1`, it took 500 nM to reach half-maximal inhibition (Homo sapiens) (IC50).
Same read-out and setting: then `c1ccc(Nc2nccc(-c3ccncc3)n2)cc1`, with 900 nM.
Turning to `c1coc(-c2ccnc(Nc3ccc(-n4ccnc4)cc3)n2)c1`, the half-inhibitory concentration (IC50) (Homo sapiens) was 2200 nM.
Same read-out and setting: as for `COc1ccccc1Nc1nccc(-c2cccnc2)n1`, the figure is 9800 nM; as for `COc1ccc(Nc2nccc(-c3cc[n+](C)cc3)n2)cc1`, 33300 nM; as for `CC1CCN(c2cccc(Nc3nccc(-c4cccnc4)n3)c2)CC1`, 1200 nM.
Regarding `CC(=O)Nc1ccc(Nc2nccc(-c3cccnc3)n2)cc1`, under “Homo sapiens”, inhibition was half-maximal at 3600 nM (IC50).
Still for that read-out and setting: as for `CC1CCN(c2ccc(Nc3nccc(-c4ccco4)n3)cc2)CC1`, the figure is 1800 nM.
Where the note is “Homo sapiens”, `COc1cccc(Nc2nccc(-c3ccc(C)s3)n2)c1` registered an IC50 of 2300 nM.
On the same count and under the same terms, as for `Fc1cccc(Nc2nccc(-c3ccncc3)n2)c1`, the figure is 700 nM.
On the same count and under the same terms, as for `Clc1cccc(Nc2nccc(-c3cccnc3)n2)c1`, the figure is 1500 nM; as for `CCN(CC)CCSc1ccc(Nc2nccc(-c3ccncc3)n2)cc1`, 1000 nM.
The molecule `c1ccc(-c2ccnc(Nc3cccc(-n4ccnc4)c3)n2)nc1` registered an IC50 of 200 nM.
Regarding `CCN(CC)CCOc1cccc(Nc2nccc(-c3ccncc3)n2)c1`, where the note is “Homo sapiens”, the IC50 stood at 600 nM.
Take `FC(F)(F)c1cccc(Nc2nccc(-c3ccccn3)n2)c1`: half-maximal inhibition (IC50) required 2900 nM.
Where the note is “Homo sapiens”, `Cc1cccc(Nc2nccc(-c3ccc[nH]3)n2)c1` yielded an IC50 of 8500 nM.
In turn, `Fc1ccc(Nc2nccc(-c3ccncc3)n2)cc1` came in with a concentration for half-maximal inhibition (IC50) (Homo sapiens) of 1900 nM.
On the same count and under the same terms, then `CC1CCN(c2cccc(Nc3nccc(-c4cccs4)n3)c2)CC1`, with 3500 nM; and `CCc1cccc(Nc2nccc(-c3ccco3)n2)c1`, with 9700 nM; and `CCN(CC)c1ccc(Nc2nccc(-c3cc(C)oc3C)n2)cc1`, with more than 24000 nM.
In turn, `CCc1ccc(Nc2nccc(-c3ccncc3)n2)cc1` showed an IC50 (Homo sapiens) of 7700 nM.
The same measure, in the same setting: then `CN(C)c1ccc(Nc2nccc(-c3ccccn3)n2)cc1`, with 3300 nM; and `NS(=O)(=O)c1cccc(Nc2nccc(-c3ccncc3)n2)c1`, with 500 nM; and `CCc1ccc(Nc2nccc(-c3ccccn3)n2)cc1`, with 2100 nM.
The same measure, in the same setting: then `Cc1ccccc1Nc1nccc(-c2ccncc2)n1`, with 3900 nM.
`c1cc(Nc2nccc(-c3ccco3)n2)cc(OCCn2ccnc2)c1` yielded an IC50 (Homo sapiens) of 200 nM.
The same measure, in the same setting: as for `Cc1ccc(Nc2nccc(-c3ccccn3)n2)cc1C`, the figure is 5900 nM.
Still for that read-out and setting: then `Cc1cccc(Nc2nccc(-c3cccs3)n2)c1`, with 300 nM; and `COc1cccc(Nc2nccc(-c3ccco3)n2)c1`, with 400 nM.
In turn, `CN(C)c1cccc(Nc2nccc(-c3cccs3)n2)c1` gave an IC50 (Homo sapiens) of 2400 nM.
On the same count and under the same terms, then `COc1cccc(Nc2nccc(-c3cccnc3)n2)c1`, with 300 nM; and `Cc1cc(C)cc(Nc2nc(C)cc(-c3ccco3)n2)c1`, with more than 24000 nM.
As for `COc1ccc(Nc2nccc(-c3ccncc3)n2)cc1`, the midpoint of inhibition (Homo sapiens), the IC50, lay at 4200 nM.
`Cc1ccc(-c2ccnc(Nc3cccc(N(C)C)c3)n2)s1` gave an IC50 (Homo sapiens) of 5700 nM. The IC50 values of the last two molecules are within 1.5-fold of each other.
Same read-out and setting: as for `CC1CCN(C(=O)COc2ccc(Nc3nccc(-c4ccncc4)n3)cc2)CC1`, the figure is 300 nM.
The molecule `CCc1cccc(Nc2nccc(-c3ccsc3)n2)c1` registered an IC50 (Homo sapiens) of 1100 nM.
For `CCc1ccc(Nc2nccc(-c3cc(C)oc3C)n2)cc1`, the IC50 (Homo sapiens) was 19200 nM.
On the same count and under the same terms, then `Nc1ccc(Nc2nccc(-c3cccnc3)n2)cc1`, with 2800 nM.
`NS(=O)(=O)c1cccc(Nc2nccc(-c3cccnc3)n2)c1` came in with a half-inhibitory concentration (IC50) (Homo sapiens) of 200 nM.
For `CN(C)c1cccc(Nc2nccc(-c3ccncc3)n2)c1`, the IC50 (Homo sapiens) was determined as 3700 nM.
In the case of `FC(F)(F)c1cccc(Nc2nccc(-c3cccnc3)n2)c1`, the IC50 came out at 700 nM.
The same measure, in the same setting: then `c1cc(Nc2nccc(-c3ccncc3)n2)cc(-n2ccnc2)c1` [listing 2 of 2 here], with 600 nM.
As for `c1ccc(Nc2nccc(-c3cccnc3)n2)cc1`, inhibition (Homo sapiens) was half-maximal at 900 nM (IC50).

The term IC50 denotes the concentration that inhibits the measured activity by half.

The values are drawn from ChEMBL document CHEMBL1126800, “Preparation of substituted N-phenyl-4-aryl-2-pyrimidinamines as mediator release inhibitors” (J Med Chem, 1993).
